TRPC4 inh = TRPC4 (mouse) channel inhibition; Q9QUQ5; HEK293 TRPC4beta/mu-opioid, DAMGO-evoked Fluo4 calcium flux; stronger effect = lower value; B-score at 10 µM; 0.39% of 300,000 active; AID 2247;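 active means B-score over 3 SD under the library average, no early fluorescence shift, positive overall ratio signal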
Target sequence (Q9QUQ5 whole entry, looked up): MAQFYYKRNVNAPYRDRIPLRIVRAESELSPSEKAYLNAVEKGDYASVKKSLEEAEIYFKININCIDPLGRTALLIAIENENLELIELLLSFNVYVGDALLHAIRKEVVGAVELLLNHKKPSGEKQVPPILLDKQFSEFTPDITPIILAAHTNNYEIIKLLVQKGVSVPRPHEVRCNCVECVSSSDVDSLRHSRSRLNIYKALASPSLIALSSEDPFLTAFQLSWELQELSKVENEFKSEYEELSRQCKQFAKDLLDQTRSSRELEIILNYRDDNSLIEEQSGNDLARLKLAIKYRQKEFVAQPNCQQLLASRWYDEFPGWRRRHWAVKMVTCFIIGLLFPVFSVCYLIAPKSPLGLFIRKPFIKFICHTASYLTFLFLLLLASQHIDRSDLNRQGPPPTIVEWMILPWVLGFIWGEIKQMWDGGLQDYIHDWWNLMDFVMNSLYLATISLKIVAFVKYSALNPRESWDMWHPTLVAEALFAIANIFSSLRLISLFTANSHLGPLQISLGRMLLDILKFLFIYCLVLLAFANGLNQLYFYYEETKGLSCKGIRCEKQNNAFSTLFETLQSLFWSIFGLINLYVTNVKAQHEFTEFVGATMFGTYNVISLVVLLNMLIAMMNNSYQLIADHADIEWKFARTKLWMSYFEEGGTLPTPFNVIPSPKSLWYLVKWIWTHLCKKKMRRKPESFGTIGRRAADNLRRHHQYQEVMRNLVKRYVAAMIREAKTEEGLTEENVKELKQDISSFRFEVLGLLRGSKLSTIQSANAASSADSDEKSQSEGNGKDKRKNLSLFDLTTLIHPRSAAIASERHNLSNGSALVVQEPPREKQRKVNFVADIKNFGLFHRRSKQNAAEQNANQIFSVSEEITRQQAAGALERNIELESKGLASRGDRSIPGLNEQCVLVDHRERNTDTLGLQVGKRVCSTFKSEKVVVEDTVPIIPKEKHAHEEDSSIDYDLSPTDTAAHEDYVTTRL
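Assay system: HEK293 cells with stable TRPC4beta plus mu-opioid receptor expression; Probe or stimulus: DAMGO in two steps, submaximal then maximal; Dosing: single-point compound dosing; Measured by: Fluo4 calcium-dye fluorescence, kinetic read; Read-out basis: B score from integrated Fluo4 fluorescence ratio.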
TRPC4 PAM = allosteric potentiators of mouse TRPC4 channel; 0.42% of 310,000 active; AID 2227; HEK293 TRPC4beta/mu-opioid, DAMGO EC20, Fluo-4 Ca2+ flux; stronger effect = higher value; B-score at 10 µM; Q9QUQ5;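 active means B-score of calcium response area above 5 SD of library B-scores, with initial fluorescence ratio within 5 SD of library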;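 further: B-score of integrated fluorescence ratio over time as area under calcium response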
TRPC6 act = activators of mouse TRPC6 channel. Q61143. HEK293-TRPC6 membrane potential dye fluorescence; stronger effect = higher value. B-score at 10 µM. 0.13% of 310,000 active. AID 2550;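 active means B-score of the integrated fluorescence ratio above library mean plus 3 SD, and starting fluorescence ratio within library mean plus 5 SD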;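 further: higher score means more depolarization so channel activation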
TRPC6 inh = blocks the mouse TRPC6 cation channel; Q61143; HEK293-TRPC6, membrane potential dye, ACh-evoked depolarization; stronger effect = lower value; B-score at 10 µM; 1.1% of 310,000 active; AID 2553;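 active means B-score under library mean minus 3 SD, initial fluorescence not abnormally high, positive integrated signal ratio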;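 further: B-score derived from integrated fluorescence ratio over the kinetic read; more negative B-score means stronger inhibition of depolarization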
TRPC4 agonist = TRPC4 (mouse) channel activation; HEK293 TRPC4beta/mu-opioid, Fluo4 calcium fluorescence; stronger effect = higher value; AID 2237; Q9QUQ5; B-score at 10 µM; 0.49% of 310,000 active;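 active means B-score above 5 SD of library B-scores, and initial fluorescence ratio not above library mean plus 5 SD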;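 further: positive B-score marks a calcium rise read as TRPC4 activation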
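Assay system: HEK293 stable line with TRPC4beta plus mu-opioid receptor. Times: dye 45 min RT, read 110 s. Measured by: kinetic Fluo4 calcium fluorescence. Measure: B score of integrated ratio. Controls: assay buffer as low control, maximal DAMGO as high control.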
TRPC4 spec 2 = mouse TRPC4 off-target activity of TRPC6 inhibitors, second screen; HEK293 TRPC4/MOR, membrane potential dye fluorescence; channel activated by saturating DAMGO dose; 42% of 920 active; shares compounds with TRPC6 inh; AID 2776; inhibition, % at 10 µM;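 active means compounds whose fluorescence signal differed from control wells by over 3 SD, either direction, in both duplicate plates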
TRPC4 spec = mouse TRPC4 off-target activity of TRPC6 inhibitors | HEK293 TRPC4/mu-opioid, membrane potential fluorescence | shares compounds with TRPC6 inh | 61% of 920 active | activity change, negative = inhibition, % at 10 µM;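 active means rise or fall in signal beyond 3 SD of buffer-only wells in both replicate plates, either sign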;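 further: integrated kinetic ratio of fluorescence range over baseline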
HEK293 MPD ctr 2-1 = parental HEK293 nonspecific activity of TRPC6 inhibitors, second screen; shares compounds with TRPC6 inh; parental HEK293 membrane potential dye fluorescence; maximal acetylcholine challenge after compound addition; signal change vs control, % at 10 µM; 31% of 920 active;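 active means membrane potential signal moving either way by over 3 SD of the maximum-effect control, in both duplicate plates, meaning non-specific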
HEK293 MPD ctr-1 = checks TRPC6 inhibitor effects in parental HEK293 cells | shares compounds with TRPC6 inh | parental HEK293 membrane potential dye fluorescence | membrane potential signal change, % at 10 µM | 60% of 920 active;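 active means membrane potential signal shifting up or down by more than 3 SD of buffer-only wells, on both duplicate plates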
HEK293 MPD ctr-2 = parental HEK293 nonspecific activity of TRPC6 modulators; shares compounds with TRPC6 inh; membrane potential dye fluorescence; membrane potential signal change, % at 10 µM; 51% of 2,400 active; AID 488924;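 active means membrane potential signal moves up or down beyond 5 SD from buffer-only wells, on both duplicate plates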
HEK293 MPD ctr 2-2 = second counter-screen for TRPC6 modulators: effect in parental HEK293 cells; inhibition, % at 10 µM; AID 488926; 14% of 2,400 active; membrane potential dye fluorescence; after compound, maximal acetylcholine stimulation; shares compounds with TRPC6 inh;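 active means membrane potential signal drops by more than 5 SD from the mean control signal, in both duplicate plates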;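 further: plate controls were acetylcholine ECmax control wells for no effect and buffer only wells for full effect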
TRPC4/MOR mod = selectivity of TRPC6 modulators against mouse TRPC4 | percent change from control (negative = decrease, positive = increase), % at 10 µM | HEK293 TRPC4/mu-opioid, membrane potential fluorescence | shares compounds with TRPC6 inh | 69% of 2,400 active;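 active means membrane potential signal moved up or down beyond 5 SD of buffer control wells, in both duplicate plates, actives on both sides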;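 further: plate controls were assay buffer wells for no effect and DAMGO maximal-effect wells for full effect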
TRPC4/MOR inh 2 = mouse TRPC4 off-target activity of TRPC6 modulators, second screen | 55% of 2,400 active | shares compounds with TRPC6 inh | inhibition, % at 10 µM | HEK293 TRPC4/mu-opioid, membrane potential dye fluorescence; stimulated with maximal-effect DAMGO | AID 488928;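 active means drop in membrane potential signal beyond 5 SD of the control wells in both duplicate plates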;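 further: TRPC4 counter screen for TRPC6 hits run under conditions tuned for TRPC6 not TRPC4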
TRPC6 inh conf = mouse TRPC6 inhibitor confirmation; inhibition, % at 10 µM; AID 488960; 43% of 3,300 active; shares compounds with TRPC6 inh; HEK293-TRPC6, membrane potential dye, ACh-evoked depolarization;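 active means fluorescence ratio falls more than 5 SD below the full-stimulation control mean, in both duplicate runs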;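 further: integrated fluorescence ratio of peak minus minimum over baseline after agonist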
TRPC6 act conf = mouse TRPC6 activator confirmation | 11% of 2,800 active | activation, % at 10 µM | shares compounds with TRPC6 inh | HEK293-TRPC6 membrane potential dye fluorescence, FDSS;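 active means ratio signal rise beyond 5 SD above unstimulated control wells' mean, seen in both duplicate runs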;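 further: plate controls were buffer EC0 wells for no effect and acetylcholine ECmax response for full effect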
* = called active by the depositor; i = inactive; . = no result given. Compounds with a hit are over-represented: about 2.3% of the library has one in this group of screens.

SMILES	TRPC4 inh	TRPC4 PAM	TRPC6 act	TRPC6 inh	TRPC4 agonist	HEK293 MPD ctr-2	HEK293 MPD ctr 2-2	TRPC4/MOR mod	TRPC4/MOR inh 2	TRPC6 inh conf	TRPC6 act conf	others
CCOC(=O)c1ccc(NC(=S)N(CCCN2CCCCCC2)Cc2ccco2)cc1	i	i	i	-5.7*	i	i	i	i	77%*	56%*	i
CCOC(=O)C1=NN(C(=O)c2ccc(OC)cc2)C(O)(c2ccc(Cl)cc2)C1 (stereo not drawn)	i	i	17*	i	70*	344%*	i	76%*	i	.	209%*
CCCN(CC(=O)Nc1ccccc1OC)C(=O)c1cc(-c2cccs2)nn1-c1ccccc1	i	i	i	i	i	.	.	.	.	.	.
O=C(Nc1ccc(C(=O)OC2CCCCC2)cc1)c1ccncc1	i	i	i	i	i	.	.	.	.	.	.
COc1cc(OC)cc(Oc2ccc(S(=O)(=O)N3CCCCC3)cc2[N+](=O)[O-])c1	i	i	i	i	i	.	.	.	.	.	.
COCCN1C(=O)C(=O)/C(=C(/O)c2ccc(S(=O)(=O)N3CCOCC3)cc2)C1c1cccc([N+](=O)[O-])c1 (stereo not drawn)	i	i	i	i	i	.	.	.	.	.	.
Cn1c(-c2ccccc2)cnc1NCc1cc2c(cc1[N+](=O)[O-])OCO2	i	i	i	-5.6*	i	i	i	-24%*	68%*	i	i
O=c1c2ccccc2[nH]c(=S)n1CCCN1CCC(Cc2ccccc2)CC1	i	i	i	-5.9*	i	i	i	-10%*	80%*	56%*	i
Cc1c(C(=O)N2CCCC2)oc2c1-c1nn(CC(=O)NCCCN3CCCCC3C)cc1CC2 (stereo not drawn)	i	i	i	i	i	.	.	.	.	.	.
CC(C)c1ccc(S(=O)(=O)N2CCN(C(=O)c3cccc(F)c3)CC2)cc1	i	i	17*	i	i	i	i	20%*	i	.	186%*
O=C(Cc1ccc([N+](=O)[O-])cc1)Nc1ccc2c(c1)CCC2	i	i	i	-5.2*	i	i	i	i	i	i	i
N=c1c(C(=O)NC2CCCC2)cc2c(=O)n3ccccc3nc2n1CCN1CCOCC1	i	i	i	i	i	.	.	.	.	.	.
CN(C)C1(CNC(=O)C2CCN(S(=O)(=O)c3cccc(C(F)(F)F)c3)CC2)CCCCC1	i	i	i	i	i	.	.	.	.	.	.
CCOc1ccc(-n2c(-c3ccccc3)c[n+]3c2CCC3)cc1	i	i	i	-6.3*	i	-58%*	62%*	-13%*	30%*	45%*	i
CN1CCc2c(sc3nc(SCC(N)=O)n(-c4ccc(Cl)cc4)c(=O)c23)C1	i	i	i	i	i	.	.	.	.	.	.

Screens: PubChem, Johns Hopkins Ion Channel Center
